ChEMBL document CHEMBL2010661, “Optimization of 2,4-diarylanilines as non-nucleoside HIV-1 reverse transcriptase inhibitors” (Bioorg Med Chem Lett, 2012)
In brackets after ≈: the same amount, converted by molar mass.

Tests used:
[1] = test system: Liver microsomes; test: Half life in rat liver microsomes at 1 uM; format: ADME, Microsome
Procedure, shortened: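 Rat liver microsome incubation of 1 μM compound at 37 °C in 0.1 M potassium phosphate pH 7.4 with 5 mM MgCl2. NADPH (1.0 mM final) started the reaction, with ice-cold ACN quench at 0–60 min, in duplicate. […] Means of at least two experiments.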

[2] = test system: Human immunodeficiency virus 1; test: Antiviral activity against Human immunodeficiency virus 1 harboring reverse transcriptase E138K mutant; format: functional, organism-based
[3] = test system: Liver microsomes; test: Clearance in human liver microsomes at 1 uM; format: ADME, Microsome
Procedure, shortened: (§1)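 1 μM compound (diluted from DMSO stock via ACN) at 37 °C in 0.1 M potassium phosphate pH 7.4 with 0.1 mg/mL human liver microsomes and 5 mM MgCl2. NADPH (1.0 mM final) started the reaction.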

[4] = test system: Liver microsomes; test: Half life in human liver microsomes at 1 uM; format: ADME, Microsome; procedure, shortened: as §1
[5] = Aqueous solubility of the compound at pH 7.4 by HPLC/UV analysis; format: physicochemical; settings: buffer
[6] = test system: Human immunodeficiency virus 1; test: Antiviral activity against Human immunodeficiency virus 1 NL4-3 infected in human TZM-bl cells assessed as inhibition of viral replication; format: functional, organism-based; settings: Human immunodeficiency virus 1, NL4-3, TZM-bl
[7] = Cytotoxicity against human TZM-bl cells; format: cell-based
[8] = Selectivity index, ratio of CC50 for human TZM-bl cells to EC50 for Human immunodeficiency virus 1 NL4-3; format: toxicity, cell-based; settings: read-out: Ratio CC50/EC50
[9] = Aqueous solubility of the compound at pH 2 by HPLC/UV analysis; format: physicochemical; settings: buffer
[10] = test system: Human immunodeficiency virus 1; test: Antiviral activity against Human immunodeficiency virus 1 harboring reverse transcriptase K101E mutant; format: functional, organism-based
Procedure, shortened: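 EC50 against the resistant strain (RTMDR1, K101E or E138K), from experiments run at least in triplicate and reported as mean ± SD.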

[11] = test system: Human immunodeficiency virus 1; test: Antiviral activity against multi-reverse transcriptase-resistant Human immunodeficiency virus 1; format: functional, organism-based

| SMILES | t1/2 [1] [h] | EC50 [2] [nM] | CLH [3] [µL/min/mg] | t1/2 [4] [h] | solubility [5] [µg/mL] | EC50 [6] [nM] | CC50 [7] [nM] | selectivity ratio [8] | solubility [9] [µg/mL] | EC50 [10] [nM] | EC50 [11] [nM] |
| --- | --- | --- | --- | --- | --- | --- | --- | --- | --- | --- | --- |
| Cc1cc(/C=C/C#N)cc(C)c1Oc1cc(Nc2ccc(C#N)cc2)c(N)cc1[N+](=O)[O-] | 2.32 | 11.3 | 150 | 0.783 |  |  |  |  |  |  |  |
| COC(=O)c1cc(N)c(Nc2ccc(C#N)cc2)cc1Oc1c(C)cc(/C=C/C#N)cc1C |  |  |  |  | 1.3 (≈ 2.96 µM) | 2.74 | > 22800 | > 8460 | 1.75 (≈ 3.99 µM) |  |  |
| Cc1cc(/C=C/C#N)cc(C)c1Oc1cc(Nc2ccc(C#N)cc2)c(N)cc1C(=O)O |  |  |  |  | 117 (≈ 276 µM) | 230 | 14900 | 65 | 4.4 (≈ 10.4 µM) |  |  |
| Cc1cc(/C=C/C#N)cc(C)c1Oc1cc(Nc2ccc(C#N)cc2)c(N)cc1C(N)=O | 2.03 | 9 | 200 | 0.583 | 0.63 (≈ 1.49 µM) | 0.87 | > 23600 | > 27100 | 2.1 (≈ 4.96 µM) | 8.8 | 0.31 |
| CNC(=O)c1cc(N)c(Nc2ccc(C#N)cc2)cc1Oc1c(C)cc(/C=C/C#N)cc1C |  |  |  |  | 1.32 (≈ 3.02 µM) | 5.72 | > 9200 | > 1610 | 8.63 (≈ 19.7 µM) |  |  |
| Cc1cc(/C=C/C#N)cc(C)c1Oc1cc(Nc2ccc(C#N)cc2)c(N)cc1CO | 1.4 | 3.9 | 230 | 0.5 | 3.23 (≈ 7.87 µM) | 0.53 | 16300 | 30800 | 21 (≈ 51.2 µM) | 3.4 | 0.36 |
| Cc1cc(/C=C/C#N)cc(C)c1Nc1ccnc(Nc2ccc(C#N)cc2)n1 [RILPIVIRINE] | 2 |  | 200 | 0.567 |  |  | 19400 |  |  |  |  |
